Source: article PMC5824357 (RNA, 2018)
Where two headings read alike, the source gives them in different places. Ends that are not written are not given here. λN = λN tag that binds BoxB hairpins, for tethering; HA = not defined here

Tests used:
[1] = molecular target: Dm CN9BD–CAF40 complex (Drosophila melanogaster) (UniProt Q7JVP2); experiment: ITC
F-Luc-5BoxB mRNA = experiment: Tethering assay in S2 cells, F-Luc-5BoxB reporter; type: cell-based, Drosophila melanogaster; settings: for repression/degradation activity in tethering: λN-HA-tagged, S2 cells, harvested 3 days after transfection
[2] = molecular target: T1, Hs NOT1 CN9BD–CAF40 complex (human, UniProt A5YKK6;Q92600); experiment: pull-down
[3] = molecular target: GST-tagged Hs CAF40 (ARM domain) (human, UniProt Q92600); experiment: pull-down
[4] = molecular target: T1, Hs NOT1 CN9BD–CAF40 complex; experiment: crystal structure
[5] = molecular target: T2, Hs CAF40 (ARM domain, residues R19–E285) (human, UniProt Q92600 19-285); experiment: crystal structure
[6] = molecular target: T2, Hs CAF40 (ARM domain, residues R19–E285); experiment: crystal structure; remark: listed apart in the source
F-Luc-5BoxB-A95C7-HhR = experiment: Tethering assay in S2 cells, F-Luc-5BoxB-A95C7-HhR reporter; type: cell-based, Drosophila melanogaster
[7] = system: Dm NOT1-CN9BD–CAF40 complex; experiment: In vitro MBP pull-down, Dm CN9BD–CAF40; type: binding, Drosophila melanogaster; settings: MBP-tagged proteins, amylose resin, 50 mM HEPES pH 7.5, 200 mM NaCl, 2 mM DTT, 1 h; SDS-PAGE, Coomassie
In short: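 Proteins were expressed in E. coli BL21 (DE3) Star overnight at 20°C. Tethered-protein constructs carried an N-terminal MBP tag and were purified by amylose resin, anion exchange and gel filtration. MBP (20 µg, negative control) or MBP fusion (40 µg) was incubated 1 h with equimolar purified CCR4–NOT modules plus amylose resin. Beads were washed five times and eluted with 25 mM maltose. Eluates were TCA-precipitated and analysed by SDS-PAGE/Coomassie.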

T1 sequence (Q92600 19-285, one chain of several): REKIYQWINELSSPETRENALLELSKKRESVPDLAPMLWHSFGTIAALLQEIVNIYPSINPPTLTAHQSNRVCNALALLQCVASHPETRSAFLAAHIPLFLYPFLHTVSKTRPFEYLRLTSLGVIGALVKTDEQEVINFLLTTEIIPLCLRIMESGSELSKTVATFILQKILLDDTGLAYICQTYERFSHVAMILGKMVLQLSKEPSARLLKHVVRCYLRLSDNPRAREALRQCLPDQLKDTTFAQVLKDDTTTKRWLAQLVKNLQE
T2 sequence (Q92600 19-285): as the sequence (Q92600 19-285, one chain of several) above
Chain of GST-tagged Hs CAF40 (ARM domain) (Q92600 19-285): as the sequence (Q92600 19-285, one chain of several) above

For “Bam CBM peptide (residues D13–E36) (from UniProt P22745 13-36)”, the Kd [1] was 183 nM.

In the case of “fragment D13–E36 fused to GST: λN-HA-GST-Bam 13–36 ({λN-HA-GST}-DDQQLDHNFKQMEEHLALMVEGNE; reading uncertain; UniProt P22745 13-36, looked up, fragment)”, the “repression/degradation activity in tethering” value (F-Luc-5BoxB mRNA) is reported as “sufficient to induce the repression and degradation of the F-Luc-5BoxB mRNA to a similar extent as full-length Bam”.

B1: MBP-tagged full-length Bam (natural protein)
chain: MLNARDVCPEGNDDQQLDHNFKQMEEHLALMVEGNENEDPRKATCEYEDTNEDGATCTSGVLSEIQENFGRLRLCDVTAPLLEFHGLDCLQQIQKRSRHFAFDGSPAKKSRSGGVLVTGPKQKQLQKENVWNRKSKGSASADNIEKLPITIEKLHMIGLHGDCLEHNAVLRLMNLFRSLHDHLTADLGFSRQNSMPSDYLFDMPVKSTMPKSLNVRYQLQVLCTKVERFLVQQRRTLEANRHFDFEKYDECDKLLKGFASYLDNFKLLLKPKMRNRNGNSGSNADKFHTQRMERLLIGLRDWIKAAHLSVHVFNWEMDLEHRYSGAMTESHKSLNERAILLSGAELRAAEARGISAEDLFIAQRYKLGGPIYCVLEQHEFLSALIANPETYFPPSVVAICGPQKLGAVSMEQPSASEEEFEETEEVPSSPPRHTGRVPRFRS
B1: binds [2].

DDQQLDHNFKQMEEHLALMVEGNE (domain or fragment) [MBP-tagged Bam CBM]: binds [3]; binds [2].

DDQQLDHNFKQMEEHLALMVEGNE [Bam CBM peptide (residues D13–E36)]: binds [4]; binds [5].

B2: Hs NOT1 CN9BD (residues V1351–L1588) (domain or fragment)
chain: VPPQPQYSYHDINVYSLAGLAPHITLNPTIPLFQAHPQLKQCVRQAIERAVQELVHPVVDRSIKIAMTTCEQIVRKDFALDSEESRMRIAAHHMMRNLTAGMAMITCREPLLMSISTNLKNSFASALRTASPQQREMMDQAAAQLAQDNCELACCFIQKTAVEKAGPEMDKRLATEFELRKHARQEGRRYCDPVVLTYQAERMPEQIRLKVGGVDPKQLAVYEEFARNVPGFLPTNDL
B2: binds [6].

B3: Bam-N: Bam N-terminal fragment, residues 1–140 (protein, UniProt P22745 1-140, looked up, fragment)
chain: MLNARDVCPEGNDDQQLDHNFKQMEEHLALMVEGNENEDPRKATCEYEDTNEDGATCTSGVLSEIQENFGRLRLCDVTAPLLEFHGLDCLQQIQKRSRHFAFDGSPAKKSRSGGVLVTGPKQKQLQKENVWNRKSKGSAS
In the case of B3, the “F-Luc-5BoxB mRNA degradation in DCP2-depleted cells” value (F-Luc-5BoxB mRNA; DCP2 knockdown, DCP2 E361Q overexpressed) is reported as “impaired”, the “F-Luc activity in DCP2-depleted cells” value (F-Luc-5BoxB mRNA; DCP2 knockdown, DCP2 E361Q overexpressed, F-Luc activity) is reported as “not restored” and the “F-Luc-5BoxB mRNA degradation after NOT1 depletion” value (F-Luc-5BoxB mRNA; NOT1-depleted S2 cells) is reported as “partially suppressed degradation of F-Luc-5BoxB mRNA”. For the same molecule, the “repression/degradation activity in tethering” value (F-Luc-5BoxB mRNA) was “retained the activity of the full-length protein” and the “repression of deadenylation-resistant reporter” value (F-Luc-5BoxB-A95C7-HhR) was “repressed the expression of this reporter in S2 cells”.

B4: Bam-C: Bam C-terminal fragment, residues 141–442 (protein, UniProt P22745 141-442, looked up, fragment)
chain: ADNIEKLPITIEKLHMIGLHGDCLEHNAVLRLMNLFRSLHDHLTADLGFSRQNSMPSDYLFDMPVKSTMPKSLNVRYQLQVLCTKVERFLVQQRRTLEANRHFDFEKYDECDKLLKGFASYLDNFKLLLKPKMRNRNGNSGSNADKFHTQRMERLLIGLRDWIKAAHLSVHVFNWEMDLEHRYSGAMTESHKSLNERAILLSGAELRAAEARGISAEDLFIAQRYKLGGPIYCVLEQHEFLSALIANPETYFPPSVVAICGPQKLGAVSMEQPSASEEEFEETEEVPSSPPRHTGRVPRFRS
B4 was tested, and the “repression/degradation activity in tethering” value (F-Luc-5BoxB mRNA) was “strongly impaired”.

B5: ΔCBM: Bam Δ13–36 (protein)
chain: MLNARDVCPEGNNEDPRKATCEYEDTNEDGATCTSGVLSEIQENFGRLRLCDVTAPLLEFHGLDCLQQIQKRSRHFAFDGSPAKKSRSGGVLVTGPKQKQLQKENVWNRKSKGSASADNIEKLPITIEKLHMIGLHGDCLEHNAVLRLMNLFRSLHDHLTADLGFSRQNSMPSDYLFDMPVKSTMPKSLNVRYQLQVLCTKVERFLVQQRRTLEANRHFDFEKYDECDKLLKGFASYLDNFKLLLKPKMRNRNGNSGSNADKFHTQRMERLLIGLRDWIKAAHLSVHVFNWEMDLEHRYSGAMTESHKSLNERAILLSGAELRAAEARGISAEDLFIAQRYKLGGPIYCVLEQHEFLSALIANPETYFPPSVVAICGPQKLGAVSMEQPSASEEEFEETEEVPSSPPRHTGRVPRFRS
modifications: left off: MBP, N-terminal, kept
With B5 the “repression/degradation activity in tethering” value (F-Luc-5BoxB mRNA) was “sufficient to abolish the repressive activity of Bam” and the interaction in pull-down [7] was “abolished the interaction with the Dm CN9BD–CAF40 module in vitro”.
